Source: PubChem BioAssay
TRPC4 inh: inhibitors of mouse TRPC4 channel, primary screen, Fluo4 calcium, HEK293 TRPC4beta/mu-opioid cells | Short transient receptor potential channel 4 (Mus musculus), Q9QUQ5 | DAMGO-evoked Fluo4 calcium flux; hits give low values | B-score at 10 µM | 0.39% of 300,000 active;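 active = B-score over 3 SD under the library average, no early fluorescence shift, positive overall ratio signal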
Target sequence (Q9QUQ5 whole entry, looked up): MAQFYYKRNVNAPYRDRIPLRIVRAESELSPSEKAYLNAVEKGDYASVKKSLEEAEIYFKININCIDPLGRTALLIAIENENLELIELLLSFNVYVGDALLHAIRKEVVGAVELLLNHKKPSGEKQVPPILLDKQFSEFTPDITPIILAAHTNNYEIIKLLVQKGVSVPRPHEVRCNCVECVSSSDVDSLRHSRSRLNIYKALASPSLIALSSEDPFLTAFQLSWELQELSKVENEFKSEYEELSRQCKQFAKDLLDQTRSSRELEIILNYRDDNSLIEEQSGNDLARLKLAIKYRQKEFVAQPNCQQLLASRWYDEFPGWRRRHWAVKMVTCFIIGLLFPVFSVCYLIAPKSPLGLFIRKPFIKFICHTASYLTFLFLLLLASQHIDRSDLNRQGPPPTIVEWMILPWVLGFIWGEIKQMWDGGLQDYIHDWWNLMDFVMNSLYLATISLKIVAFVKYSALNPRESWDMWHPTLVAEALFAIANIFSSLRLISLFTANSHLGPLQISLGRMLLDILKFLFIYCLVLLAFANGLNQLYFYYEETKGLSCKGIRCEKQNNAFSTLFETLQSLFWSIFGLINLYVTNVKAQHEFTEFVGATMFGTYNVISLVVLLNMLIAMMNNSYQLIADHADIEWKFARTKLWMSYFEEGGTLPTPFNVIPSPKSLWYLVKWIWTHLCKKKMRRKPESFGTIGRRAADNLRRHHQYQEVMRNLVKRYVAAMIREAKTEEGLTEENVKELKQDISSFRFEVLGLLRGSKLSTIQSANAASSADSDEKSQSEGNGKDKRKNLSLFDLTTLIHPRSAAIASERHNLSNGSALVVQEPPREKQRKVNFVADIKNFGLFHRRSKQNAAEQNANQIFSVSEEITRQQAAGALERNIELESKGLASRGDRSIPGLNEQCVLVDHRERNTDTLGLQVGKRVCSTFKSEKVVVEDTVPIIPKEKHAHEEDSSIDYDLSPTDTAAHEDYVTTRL
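Test system – stable TRPC4beta/mu-opioid receptor HEK293 cells · Probe or stimulus – DAMGO, a submaximal dose followed by a maximal one · Dosing – one concentration per compound · Signal – Fluo4 calcium fluorescence by kinetic imaging, 5 s 1 Hz baseline · Evaluation – per-well B score of integrated baseline-normalized Fluo4 ratio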
TRPC4 agonist: activators of mouse TRPC4 channel, primary screen, Fluo4 calcium, HEK293 TRPC4beta/mu-opioid cells. Short transient receptor potential channel 4 (Mus musculus), Q9QUQ5. Fluo4 calcium fluorescence; hits give high values. B-score at 10 µM. 0.49% of 310,000 active. AID 2237, 2010;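 active = B-score above 5 SD of library B-scores, and initial fluorescence ratio not above library mean plus 5 SD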;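 also: positive B-score marks a calcium rise read as TRPC4 activation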
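Material: TRPC4beta and mu-opioid receptor HEK293 stable cells | Incubation: 45 min room-temperature Fluo4 loading, 110 s read | Detection: Kinetic Fluo4 calcium fluorescence | Measure: Integrated baseline-normalised fluorescence ratio, converted to per-well B score | Benchmarks: Low control buffer alone, high control maximal DAMGO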
TRPC6 act: mouse TRPC6 channel activators, primary screen, cell-based, HEK293, membrane potential dye | AID 2550, 2010 | Short transient receptor potential channel 6 (Mus musculus), Q61143 | B-score at 10 µM | 0.13% of 310,000 active | HEK293-TRPC6 membrane potential dye fluorescence; hits give high values;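 active = B-score of the integrated fluorescence ratio above library mean plus 3 SD, and starting fluorescence ratio within library mean plus 5 SD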;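 also: higher score means more depolarization so channel activation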
FID counter: compounds displacing fluorescent DNA intercalator, primary screen, artefact control for HCV NS3 helicase inhibitor project, biochemical, FID fluorescence; DNA fluorescent intercalator displacement; inhibition, % at 7.9 µM; 0.17% of 290,000 active; AID 1845, 2009; in the data active = inhibition above about 37%;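 also: 0% = vehicle and 100% = reference compound; higher means more ethidium bromide displaced from hairpin DNA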
TRPC6 inh: mouse TRPC6 channel inhibitors, primary screen, cell-based, HEK293, membrane potential dye; 1.1% of 310,000 active; ACh-evoked depolarization; hits give low values; Short transient receptor potential channel 6 (Mus musculus), Q61143; B-score at 10 µM;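 active = B-score under library mean minus 3 SD, initial fluorescence not abnormally high, positive integrated signal ratio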;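 also: B-score derived from integrated fluorescence ratio over the kinetic read; more negative B-score means stronger inhibition of depolarization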
TRPC4 PAM: positive allosteric modulators of TRPC4, primary screen, cell-based, mouse TRPC4beta, HEK293 mu-opioid, Fluo-4 calcium; Short transient receptor potential channel 4 (Mus musculus), Q9QUQ5; DAMGO EC20, Fluo-4 Ca2+ flux; hits give high values; B-score at 10 µM; 0.42% of 310,000 active;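 active = B-score of calcium response area above 5 SD of library B-scores, with initial fluorescence ratio within 5 SD of library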;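 also: B-score of integrated fluorescence ratio over time as area under calcium response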
* marks the source's active call; other numbers are inactive results. Hits are enriched below; roughly 2.3% of the tested compounds scored in any of these assays.

How did CSc1ncc(C(=O)Nc2cc(C)ccc2C)c(C)n1 do in these assays?
TRPC4 inh: inactive; TRPC4 agonist: inactive; TRPC6 act: inactive; FID counter: -3; TRPC6 inh: inactive; TRPC4 PAM: inactive

What do the screens show for `Cc1ccc(NC2CCCN(C(=O)CCN3CCCCO3)C2)cc1C` (configuration not stated)?
TRPC4 inh: inactive; TRPC4 agonist: inactive; TRPC6 act: inactive; FID counter: -16; TRPC6 inh: inactive; TRPC4 PAM: inactive

Results for COC(=O)Nc1cc([N+](=O)[O-])ccc1OC ?
TRPC4 inh: inactive; TRPC4 agonist: inactive; TRPC6 act: inactive; FID counter: 3; TRPC6 inh: inactive; TRPC4 PAM: inactive

How did CCCCOc1ccc(C(=O)NNC(=S)NC(=O)CC)cc1 do in these assays?
TRPC4 inh: inactive; TRPC4 agonist: 73*; TRPC6 act: inactive; FID counter: -5; TRPC6 inh: inactive; TRPC4 PAM: inactive

Results for N#Cc1c(N2CCCCC2)nc(N)c2c(N)nc3c(c12)CC(c1ccccc1)O3 (configuration not stated) ?
TRPC4 inh: -9*; TRPC4 agonist: inactive; TRPC6 act: inactive; FID counter: -6; TRPC6 inh: inactive; TRPC4 PAM: inactive

How did CN(C)C(CNc1ccc(C(F)(F)F)cn1)c1ccccc1 (configuration not stated) do in these assays?
TRPC4 inh: inactive; TRPC4 agonist: 97*; TRPC6 act: inactive; FID counter: 12; TRPC6 inh: inactive; TRPC4 PAM: inactive

Results for CN1CCN(c2ccc(NC(=O)c3ccc(-c4ccc(Cl)cc4)o3)cc2)CC1 ?
TRPC4 inh: inactive; TRPC4 agonist: inactive; TRPC6 act: inactive; FID counter: 38*; TRPC6 inh: inactive; TRPC4 PAM: inactive

How did C=CCN(c1ccccc1)S(=O)(=O)c1cccc(C(=O)NCC(c2cccs2)N2CCOCC2)c1 (configuration not stated) do in these assays?
TRPC4 inh: inactive; TRPC4 agonist: inactive; TRPC6 act: inactive; TRPC6 inh: inactive; TRPC4 PAM: inactive

Results for O=S(=O)(Nc1ccc(S(=O)(=O)Nc2ccccc2)cc1)c1ccccc1 ?
TRPC4 inh: inactive; TRPC4 agonist: inactive; TRPC6 act: inactive; FID counter: 1; TRPC6 inh: inactive; TRPC4 PAM: 11*

How did O=c1ccc(OCCOc2ccccc2)nn1-c1ccccc1 do in these assays?
TRPC4 inh: inactive; TRPC4 agonist: inactive; TRPC6 act: inactive; FID counter: -18; TRPC6 inh: inactive; TRPC4 PAM: 17*

Results for O=C(/C=C/NCc1cccnc1)c1ccc(Br)cc1 ?
TRPC4 inh: inactive; TRPC4 agonist: inactive; TRPC6 act: inactive; TRPC6 inh: inactive; TRPC4 PAM: inactive

Results for CCc1cc(OCCOCCN(C)C)ccc1Cl ?
TRPC4 inh: inactive; TRPC4 agonist: inactive; TRPC6 act: inactive; FID counter: 13; TRPC6 inh: inactive; TRPC4 PAM: 15*

What do the screens show for `CCC(=O)c1ccc(OCC(O)CNCCc2ccc(Cl)cc2)cc1` (configuration not stated)?
TRPC4 inh: inactive; TRPC4 agonist: 59*; TRPC6 act: inactive; FID counter: 17; TRPC6 inh: inactive; TRPC4 PAM: inactive

How did CCOc1cc(/C=C2\CN(CC)C/C(=C\c3ccc(O)c(OCC)c3)C2=O)ccc1O do in these assays?
TRPC4 inh: inactive; TRPC4 agonist: inactive; TRPC6 act: inactive; FID counter: 5; TRPC6 inh: inactive; TRPC4 PAM: 17*

Results for CCn1c(N2CCN(C(=S)Nc3ccc(OC)cc3)CC2)nc2ccccc21 ?
TRPC4 inh: inactive; TRPC4 agonist: 52*; TRPC6 act: inactive; FID counter: -15; TRPC6 inh: inactive; TRPC4 PAM: inactive

What do the screens show for `CCOc1ccc(NC(=O)C(CC(=O)O)Cc2ccccc2)cc1` (configuration not stated)?
TRPC4 inh: inactive; TRPC4 agonist: inactive; TRPC6 act: inactive; FID counter: -8; TRPC6 inh: inactive; TRPC4 PAM: inactive

Results for COc1ccccc1CCNC(=O)C(=O)NCC1OCCN1S(=O)(=O)c1ccc(OC)c(OC)c1 (configuration not stated) ?
TRPC4 inh: inactive; TRPC4 agonist: inactive; TRPC6 act: inactive; FID counter: -35; TRPC6 inh: inactive; TRPC4 PAM: inactive

How did CCOC(=O)c1c(NC(=O)C2COc3ccccc3O2)sc2c1CC(C)(C)NC2(C)C (configuration not stated) do in these assays?
TRPC4 inh: inactive; TRPC4 agonist: inactive; TRPC6 act: inactive; FID counter: 43*; TRPC6 inh: inactive; TRPC4 PAM: inactive

What do the screens show for `CC(Oc1ccc(Cl)cc1)C(=O)NNC(=S)NC(=O)c1ccco1` (configuration not stated)?
TRPC4 inh: inactive; TRPC4 agonist: 183*; TRPC6 act: inactive; FID counter: -9; TRPC6 inh: inactive; TRPC4 PAM: inactive

Results for CCOC(=O)C1(Cc2cccc(Cl)c2)CCCN(C(=O)c2ccc(COC)s2)C1 (configuration not stated) ?
TRPC4 inh: inactive; TRPC4 agonist: inactive; TRPC6 act: inactive; FID counter: -56; TRPC6 inh: inactive; TRPC4 PAM: inactive

How did CCN(CC)CCNC(=O)C1CCC(=O)N(c2ccc(OC)cc2)C1c1ccc(F)cc1 (configuration not stated) do in these assays?
FID counter: 14

What do the screens show for `NC(=O)NC(=O)C(Nc1ccc(N2CCCCC2)cc1)c1ccccc1` (configuration not stated)?
TRPC4 inh: inactive; TRPC4 agonist: inactive; TRPC6 act: inactive; FID counter: -13; TRPC6 inh: inactive; TRPC4 PAM: inactive

What do the screens show for `CC1(C)CC(N2CCC(=O)N(C3CC(C)(C)NC(C)(C)C3)C2)CC(C)(C)N1`?
TRPC4 inh: inactive; TRPC4 agonist: inactive; TRPC6 act: inactive; FID counter: 37*; TRPC6 inh: inactive; TRPC4 PAM: inactive

How did O=C(c1cccc(N2CCCC2=O)c1)N1CCN(c2cccc(Cl)c2)CC1 do in these assays?
TRPC4 inh: inactive; TRPC4 agonist: inactive; TRPC6 act: inactive; FID counter: -53; TRPC6 inh: inactive; TRPC4 PAM: inactive

Results for COc1ccc(OC)c(N(CC(=O)NC2CCCC2)S(=O)(=O)c2ccc(OC)c(OC)c2)c1 ?
TRPC4 inh: inactive; TRPC4 agonist: inactive; TRPC6 act: inactive; FID counter: -43; TRPC6 inh: inactive; TRPC4 PAM: inactive
